Bioassay records deposited in PubChem BioAssay by PCMD.
Sampled rows, rich in hits. Any-hit rate of the full collection: about 0.51%.
AP ELISA ortho = orthogonal test for alternative complement pathway inhibitors; Human serum alternative complement pathway, LPS-coated ELISA, C3 deposition; tested in compound mixtures; inhibition, % at 5 µM; hit rate 0.08% among 62,000;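 active means inhibition above 30% in each of the two pooled mixtures holding the compound, so the lower value exceeds 30%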;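 further: 0% = serum in Mg-EGTA without compound and 100% = EDTA serum blank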
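Test system: human serum alternative complement pathway, C3 deposition on LPS-coated wells; also added: Plate-bound LPS; doses: 5 µM per compound in ten-compound mixtures; schedule: 1 h at 37 °C; detection: Anti-C3 ELISA, OD 450 nm; evaluation: percent inhibition of C3 deposition onto LPS; repeats: two pool placements per compound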
CatS block = human cathepsin S inhibition; hit rate 0.06% among 62,000; recombinant cathepsin S, AMC dipeptide fluorescence, pooled mixtures; AID 501; inhibition, %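 (tested at 5 µM per compound within 10-compound mixtures)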; P25774; in the data active means inhibition above about 32%, passing the limit was not always enough; inconclusive means no clear call, values can overlap the other calls;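 further: 0% = enzyme without compound and 100% = blank without enzyme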
E coli RNAP = blocks E. coli RNA polymerase transcription | inhibition, %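 (tested at 10 µM)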 | fluorescence transcription assay | hit rate 0.2% among 62,000 | AID 559 | P0A8V2; in the data active means inhibition above about 20%;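 further: 0% = enzyme without compound and 100% = no enzyme blank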
CatB mix inh = inhibitors of human cathepsin B in compound mixtures | Purified cathepsin B, AMC dipeptide fluorescence | inhibition, %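 (ten-compound pools at 5 µM per compound and 50 µM total)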 | hit rate 0.06% among 62,000; in the data active means inhibition above about 22%, passing the limit was not always enough; inconclusive means no clear call, values can overlap the other calls;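 further: 0% = enzyme without compound and 100% = no enzyme blank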
CatB inh = inhibitors of human cathepsin B. purified cathepsin B, fluorogenic substrate, fluorescence. inhibition, %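 (tested at 10 µM)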. hit rate 0.1% among 63,000; in the data active means inhibition above about 21%;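 further: 0% = enzyme with no compound and 100% = no enzyme blank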
CatL inh = inhibitors of human cathepsin L; AID 460; P07711; hit rate 0.17% among 58,000; purified cathepsin L, fluorogenic substrate, fluorescence; inhibition, %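 (tested at 10 µM)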; in the data active means inhibition above about 45%;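 further: 0% = enzyme with no compound and 100% = no enzyme blank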
Starred values were filed as active, the others as inactive; ? = inconclusive; . = not tested or not shown.

SMILES	AP ELISA ortho	CatS block	E coli RNAP	CatB mix inh	CatB inh	CatL inh
CCCCc1c(O)nc(N2CCN(Cc3ccccc3)CC2)[nH]c1=O	7	4	43*	3	4	10
c1coc(-c2nc(-c3ccco3)c(-c3ccco3)nc2-c2ccco2)c1	14	-10	23*	5	6	39
Cc1cc(NS(=O)(=O)c2ccccc2)c(C)c(Cl)c1O	13	-8	21*	-4	3	5
COc1ccc(CCNC(=O)c2c(O)c3c([nH]c2=O)CCCC3)cc1OC	25	-8	7	7	5	2
COc1ccc(OC)c(S(=O)(=O)N2CCN(C34CC5CC(CC(C5)C3)C4)CC2)c1	17	0	5	3	5	4
CCOC(=O)C1CCCN(c2nc3ccccc3nc2C(C#N)C(=O)OCCOC)C1 (stereo not given)	.	.	9	.	3	14
CC(=O)Nc1ccc(C(=O)OCCC(C)C)cc1	9	11	68*	-2	3	13
c1ccc(-c2nnc(-c3ccccn3)nn2)nc1	7	2	25*	1	3	.
CCCC1(CCC)NC(=O)N(CC(=O)Nc2cccc(OC)c2)C1=O	7	16	40*	6	2	-1
O=C(NCc1ccccc1F)C1CCN(C(=O)NCc2ccccc2)CC1	33*	-7	-3	-2	3	-12
c1cncc(CSc2nnc(-c3cccnc3)n2Cc2ccco2)c1	6	-2	.	3	4	-1
c1ccc(-c2cccc(-c3ccccn3)n2)nc1	12	4	-6	-2	-3	-3
COc1ccc(S(=O)(=O)n2nc(OC(=O)c3cccs3)cc2N)cc1	14	0	0	68*	76*	-4
Cc1cc(NC(=O)CN2CCc3ccccc3C2)nc2c1c(=O)oc1ccccc12	3	43	14	0	7	20
C[C@]12C=CC(=O)C=C1CC[C@H]1[C@@H]3C[C@@H](O)[C@](O)(C(=O)CO)[C@@]3(C)C[C@H](O)[C@@]12F	27	-3	11	6	.	94*
Cc1cc(SCc2ccccc2)nc(=O)[nH]1	-3	8	8	4	8	-3
CC(C)(C)c1ccc(O)c(N)c1	-4	-7	24*	-3	3	18
CCC(=O)Nc1ccc(C(=O)n2ccc(C)n2)cc1	35*	3	7	-3	2	.
COc1cccc(OCc2nnc(SCC(=O)NCc3ccco3)n2CCc2ccccc2)c1	18	-3	-5	0	3	1
CC1(C)CC2(CCO1)OC(=O)CC2C(=O)NCc1ccccc1 (stereo not given)	-1	11	9	3	4	7
Cc1cc(Nc2ccc(F)cc2)n2nc(C)nc2n1	15	-2	22*	8	2	6
CCCN(CCC)CCNC(=O)c1cc2c(=O)n(C)c3ccccc3c2n1C	2	77*	4	-7	3	-3
Cc1ccc(-n2c(CSc3nc(C)cc(C)n3)nnc2SCC(=O)N2CCCC2)cc1	-2	4	15	2	3	26
COc1ccc(CNC(=O)C(C)NC(=O)c2cc3ccccc3o2)cc1 (stereo not given)	16	-8	39*	7	0	-4
Cc1cc(C)n(C(C)n2nc(C)cc2C)n1	-3	-3	14	0	1	12
SMILES	AP ELISA ortho	CatS block	E coli RNAP	CatB mix inh	CatB inh	CatL inh
COc1ccc2nc(/N=C\N(C)C)sc2c1	3	7	8	1	41*	14
Cc1ccc(CN2C(=O)CCC2C(=O)NCc2ccc(F)cc2)cc1 (stereo not given)	16	-3	-1	5	-1	-2
Cc1ccc2nc(C(O)C(O)c3nc4ccc(C)cc4[nH]3)[nH]c2c1 (stereo not given)	11	-11	1	3	0	62*
Clc1ccc2oc(-c3ccccn3)nc2c1	38*	-3	9	0	1	7
COC(=O)c1cc(OC)c(OC)cc1NC(=O)CSc1nnnn1Cc1ccccc1	21	-1	4	5	-4	-2
CC(NS(=O)(=O)c1ccc(F)cc1)C(c1cccs1)N1CCN(C)CC1 (stereo not given)	-9	11	21*	1	5	13
CC1CCN(C(=O)C2CCN(C(=O)c3cc4sccc4n3Cc3ccc(F)cc3)CC2)CC1	11	-2	2	1	1	54*
CC(=O)Nc1nc2n(n1)C(c1ccccc1)C=C(c1ccccc1)N2 (stereo not given)	6	-15	3	-6	5	.
CCOc1ccc(NCc2nnc(SCC(=O)Nc3cc(C)on3)n2-c2ccccc2OC)cc1	2	8	9	4	-3	0
CS/C(=N\S(=O)(=O)c1ccc(N)cc1)NS(=O)(=O)c1cccs1	2	5	7	5	1	3
CCOC(=O)CSc1nnc(Cc2ccccc2)n1Cc1ccco1	9	-4	3	-3	6	92*
COc1ccc(C2C(C(=O)NCc3ccccn3)c3cc(OC)c(OC)cc3C(=O)N2C)cc1 (stereo not given)	3	-10	6	-3	5	59*
Cc1cccc(NC(=O)c2cc(N3CCOCC3)nc3ccccc23)c1	.	.	21*	.	4	7
Cn1c(C(=O)NCCN2CCc3ccccc3C2)cc2c(=O)n(C)c3ccccc3c21	10	74*	3	2	3	13
Cn1c(C(=O)NCCCN2CCCC2=O)cc2c(=O)n(C)c3ccccc3c21	10	1	-1	4	0	1
CC(=O)Nc1nc2n(n1)C(c1ccc(F)cc1)C=C(c1ccccc1)N2 (stereo not given)	-4	6	-1	-2	-2	49*
COc1ccccc1CNS(=O)(=O)c1c(C)noc1C	11	13	0	0	0	-8
CCOc1ccc(NCc2nnc(SCC(=O)Nc3cc(C)on3)n2-c2ccc(OC)cc2)cc1	12	2	25*	2	1	-1
Nc1ccc2oc(-c3ccccn3)nc2c1	12	-3	3	1	4	.
COc1ccc(-n2c(SCC(=O)N3CCCC3)nc3c([nH]c4ccccc43)c2=O)cc1	7	-2	1	1	-1	.
COc1ccc(N2CCC(CNC(=O)Nc3ccc(C)c(C)c3)C2)cc1 (stereo not given)	10	4	0	1	41*	-4
COC(=O)c1ccc(C2CC(=O)NC3=C2C(=O)CCC3)cc1 (stereo not given)	14	1	8	5	3	0
CCCN1C(=O)c2cc(C(=O)NC3CCCCCC3)ccc2C1O (stereo not given)	5	24	11	7	2	8
